{"source": "ChEMBL document CHEMBL4480439", "about": "“Fuscasins A-D, Cycloheptapeptides from the Marine Sponge Phakellia fusca” (J Nat Prod, 2019)", "key": {"[1]": {"system": "HepG2", "test": "Cytotoxicity against human HepG2 cells assessed as reduction in cell viability up to 20 uM after 72 hrs by CCK8 assay", "type": "functional, cell-based", "method_in_brief": "(§1)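 Cells grown at 37 °C in DMEM with 10% FBS and antibiotics, seeded at 3 × 10³ cells/well, and exposed to compound for 72 h. CCK-8 reagent was then added for 1 h at 37 °C in 5% CO₂, and OD was read at 450 nm. IC50 was obtained by fitting a log(inhibitor)-response model.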"}, "[2]": {"system": "H9c2", "test": "Cytotoxicity against rat H9c2 cells assessed as reduction in cell viability up to 100 uM after 72 hrs by CCK8 assay", "type": "cell-based", "conditions": "h9c2, 72 h", "method_in_brief": "as §1"}, "[3]": {"system": "HepG2", "test": "Cytotoxicity against human HepG2 cells assessed as reduction in cell viability after 72 hrs by CCK8 assay", "type": "functional, cell-based", "conditions": "HepG2, 72 h", "method_in_brief": "as §1"}, "[4]": {"system": "NCI-H460", "test": "Cytotoxicity against human NCI-H460 cells assessed as reduction in cell viability up to 20 uM after 72 hrs by CCK8 assay", "type": "functional, cell-based", "method_in_brief": "(§2)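 Cells maintained in RPMI 1640 with 10% FBS and antibiotics, plated at 3 × 10³ cells/well, and treated for 72 h. After 1 h incubation with CCK-8 at 37 °C in 5% CO₂, absorbance was recorded at 450 nm. IC50 came from a log(inhibitor)-response curve fit.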"}, "[5]": {"system": "MCF7", "test": "Cytotoxicity against human MCF7 cells assessed as reduction in cell viability up to 20 uM after 72 hrs by CCK8 assay", "type": "functional, cell-based", "method_in_brief": "as §1"}, "[6]": {"system": "HeLa", "test": "Cytotoxicity against human HeLa cells assessed as reduction in cell viability up to 20 uM after 72 hrs by CCK8 assay", "type": "functional, cell-based", "method_in_brief": "as §1"}, "[7]": {"system": "SW480", "test": "Cytotoxicity against human SW480 cells assessed as reduction in cell viability up to 20 uM after 72 hrs by CCK8 assay", "type": "functional, cell-based", "method_in_brief": "as §2"}, "[8]": {"system": "PC-9", "test": "Cytotoxicity against human PC9 cells assessed as reduction in cell viability up to 20 uM after 72 hrs by CCK8 assay", "type": "functional, cell-based", "method_in_brief": "as §2"}}, "note": "Calls of active or inactive are those of the source. No cut-off for these calls is given here. Residues, ends and D or L forms follow the SMILES beside them.", "data": [{"smiles": "CC(C)C[C@@H]1NC(=O)[C@H](C)NC(=O)[C@H](Cc2ccc(O)cc2)NC(=O)[C@H](CCCNC(=N)N)NC(=O)[C@H](CC(N)=O)NC(=O)[C@H](C(C)C)NC(=O)[C@@H]2CCCN2C1=O", "note": "(cyclo(ALPVNRY))", "values": [{"measurement": "Activity", "setting": "[1]", "value": "inactive"}]}, {"smiles": "CC(C)C[C@@H]1NC(=O)[C@H](Cc2ccc(O)cc2)NC(=O)[C@H](CC(=O)O)NC(=O)[C@@H]2CCCN2C(=O)[C@H](CC(C)C)NC(=O)[C@@H]2CCCN2C(=O)[C@H](CC(C)C)NC1=O", "note": "(cyclo(DYLLPLP))", "values": [{"measurement": "Activity", "setting": "[1]", "value": "inactive"}]}, {"smiles": "CC(C)C[C@@H]1NC(=O)[C@H](C)NC(=O)[C@@H]2CCCN2C(=O)[C@H](C)NC(=O)[C@H](Cc2ccc(O)cc2)NC(=O)[C@@H]2CCCN2C(=O)[C@H](Cc2ccc(O)cc2)NC1=O", "note": "(cyclo(ALYPYAP))", "values": [{"measurement": "Activity", "setting": "[1]", "value": "inactive"}]}, {"smiles": "CC(C)C[C@@H]1NC(=O)[C@H](C(C)C)NC(=O)[C@H](Cc2ccccc2)N2C(=O)C[C@H](NC(=O)[C@@H]3CCCN3C(=O)[C@@H]3CCCN3C(=O)[C@@H]3CCCN3C1=O)C2=O", "values": [{"measurement": "Activity", "setting": "[2]", "value": "Non-Toxic"}, {"measurement": "IC50", "setting": "[3]", "value": 4.6, "unit": "µM"}, {"measurement": "Activity", "setting": "[4]", "value": "inactive"}, {"measurement": "Activity", "setting": "[5]", "value": "inactive"}, {"measurement": "Activity", "setting": "[6]", "value": "inactive"}, {"measurement": "Activity", "setting": "[7]", "value": "inactive"}, {"measurement": "Activity", "setting": "[8]", "value": "inactive"}]}]}
